{
  "source": "ChEMBL document CHEMBL1127405",
  "about": "“Synthesis and antitumor evaluation of bis[(pivaloyloxy)methyl] 2'-deoxy-5-fluorouridine 5'-monophosphate (FdUMP): a strategy to introduce nucleotides into cells” (J Med Chem, 1994)",
  "type_in_all_cases": "functional",
  "key": {"Mus musculus [1]": {"system": "Mus musculus", "experiment": "The compound was tested for increase in life span for mice implanted intraperitoneally with P-388/FU Leukemia cell line at 150 mg/kg", "settings": "P388, ip, route intraperitoneal", "procedure,_shortened": "(§1)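 Male BDF1 mice, six per group, implanted ip with 1×10^6 P-388/0 or P-388/FU cells on day 0. Dosed ip daily for 5 days from 24 h post-implant, in saline or Emulphor 620 vehicle. Mice observed until death. %ILS = (T/C − 1)×100, from median survival of treated mice (T) versus saline-treated controls (C).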"}, "Mus musculus [2]": {"system": "Mus musculus", "experiment": "The compound was tested for increase in life span for mice implanted intraperitoneally with P-388/FU Leukemia cell line at 100 mg/kg", "settings": "P388, ip, route intraperitoneal", "procedure,_shortened": "as §1"}, "Mus musculus [3]": {"system": "Mus musculus", "experiment": "The compound was tested for change in weight for mice implanted intraperitoneally with P-388/FU Leukemia cell line at 150 mg/kg", "settings": "route intraperitoneal", "procedure,_shortened": "(§2)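 Male BDF1 mice inoculated ip on day 0 with 1 × 10^6 leukemia cells (six mice per group, average weight 22 g). Dosing ip once daily for 5 consecutive days starting 24 h after implantation. Fluoropyrimidine references in 0.9% saline; prodrugs formulated with Emulphor 620; vehicle controls 0.2 mL. Percent body weight change recorded per group.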"}, "Mus musculus [4]": {"system": "Mus musculus", "experiment": "The compound was tested for change in weight for mice implanted intraperitoneally with P-388/0 Leukemia cell line at 67 mg/kg", "settings": "route intraperitoneal", "procedure,_shortened": "as §2"}, "Mus musculus [5]": {"system": "Mus musculus", "experiment": "The compound was tested for mean survival time for 15 mice implanted Intraperitoneally with P-388/FU Leukemia cell line at 150 mg/kg", "settings": "route intraperitoneal", "procedure,_shortened": "(§3)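 P-388/0 or P-388/FU cells (1×10^6) implanted ip into male BDF1 mice on day 0. Dosing was ip, daily for 5 consecutive days beginning 24 h later, in saline or Emulphor 620 vehicle. Six mice per treated group. Animals followed to death and median survival time recorded in days. The control group had 15 mice.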"}, "Mus musculus [6]": {"system": "Mus musculus", "experiment": "The compound was tested for increase in life span for mice implanted intraperitoneally with P-388/0 Leukemia cell line at 67 mg/kg", "settings": "P388, ip, route intraperitoneal", "procedure,_shortened": "as §1"}, "Mus musculus [7]": {"system": "Mus musculus", "experiment": "The compound was tested for mean survival time for 15 mice implanted Intraperitoneally with P-388/FU Leukemia cell line at 100 mg/kg", "settings": "route intraperitoneal", "procedure,_shortened": "as §3"}, "Mus musculus [8]": {"system": "Mus musculus", "experiment": "The compound was tested for increase in life span for mice implanted intraperitoneally with P-388/FU Leukemia cell line at 67 mg/kg", "settings": "P388, ip, route intraperitoneal", "procedure,_shortened": "as §1"}, "Mus musculus [9]": {"system": "Mus musculus", "experiment": "The compound was tested for change in weight for mice implanted intraperitoneally with P-388/FU Leukemia cell line at 67 mg/kg", "settings": "route intraperitoneal", "procedure,_shortened": "as §2"}, "Mus musculus [10]": {"system": "Mus musculus", "experiment": "The compound was tested for increase in life span for mice implanted intraperitoneally with P-388/0 Leukemia cell line at 100 mg/kg", "settings": "P388, ip, route intraperitoneal", "procedure,_shortened": "as §1"}, "Mus musculus [11]": {"system": "Mus musculus", "experiment": "The compound was tested for mean survival time for 15 mice implanted Intraperitoneally with P-388/0 Leukemia cell line at 67 mg/kg", "settings": "route intraperitoneal", "procedure,_shortened": "as §3"}, "Mus musculus [12]": {"system": "Mus musculus", "experiment": "The compound was tested for mean survival time for 15 mice implanted Intraperitoneally with P-388/0 Leukemia cell line at 100 mg/kg", "settings": "route intraperitoneal", "procedure,_shortened": "as §3"}, "Mus musculus [13]": {"system": "Mus musculus", "experiment": "The compound was tested for change in weight for mice implanted intraperitoneally with P-388/0 Leukemia cell line at 150 mg/kg", "settings": "route intraperitoneal", "procedure,_shortened": "as §2"}, "Mus musculus [14]": {"system": "Mus musculus", "experiment": "The compound was tested for mean survival time for 15 mice implanted Intraperitoneally with P-388/0 Leukemia cell line at 150 mg/kg", "settings": "route intraperitoneal", "procedure,_shortened": "as §3"}, "Mus musculus [15]": {"system": "Mus musculus", "experiment": "The compound was tested for change in weight for mice implanted intraperitoneally with P-388/0 Leukemia cell line at 100 mg/kg", "settings": "route intraperitoneal", "procedure,_shortened": "as §2"}, "Mus musculus [16]": {"system": "Mus musculus", "experiment": "The compound was tested for change in weight for mice implanted intraperitoneally with P-388/FU Leukemia cell line at 100 mg/kg", "settings": "route intraperitoneal", "procedure,_shortened": "as §2"}, "Mus musculus [17]": {"system": "Mus musculus", "experiment": "The compound was tested for […] implanted Intraperitoneally with P-388/FU Leukemia cell line at 67 mg/kg", "settings": "route intraperitoneal"}, "Mus musculus [18]": {"system": "Mus musculus", "experiment": "The compound was tested for increase in life span for mice implanted intraperitoneally with P-388/0 Leukemia cell line at 150 mg/kg", "settings": "P388, ip, route intraperitoneal", "procedure,_shortened": "as §1"}, "Mus musculus [19]": {"system": "Mus musculus", "experiment": "The compound was tested for mean survival time for 15 mice implanted Intraperitoneally with P-388/FU Leukemia cell line at 30 mg/kg", "settings": "route intraperitoneal", "procedure,_shortened": "as §3"}, "Mus musculus [20]": {"system": "Mus musculus", "experiment": "The compound was tested for increase in life span for mice implanted intraperitoneally with P-388/FU Leukemia cell line at 20 mg/kg", "settings": "P388, ip, route intraperitoneal", "procedure,_shortened": "as §1"}, "Mus musculus [21]": {"system": "Mus musculus", "experiment": "The compound was tested for change in weight for mice implanted intraperitoneally with P-388/FU Leukemia cell line at 20 mg/kg", "settings": "route intraperitoneal", "procedure,_shortened": "(§4)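 Male BDF1 mice (six per group, average 22 g) given 1×10^6 P-388 cells ip on day 0. Drug dosed ip once daily for 5 consecutive days, starting 24 h after implantation, in 0.9% saline or, where insoluble, Emulphor 620. Percentage body-weight change recorded per dose group.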"}, "Mus musculus [22]": {"system": "Mus musculus", "experiment": "The compound was tested for change in weight for mice implanted intraperitoneally with P-388/0 Leukemia cell line at 20 mg/kg", "settings": "route intraperitoneal", "procedure,_shortened": "as §4"}, "Mus musculus [23]": {"system": "Mus musculus", "experiment": "The compound was tested for mean survival time for 15 mice implanted Intraperitoneally with P-388/FU Leukemia cell line at 20 mg/kg", "settings": "route intraperitoneal", "procedure,_shortened": "as §3"}, "Mus musculus [24]": {"system": "Mus musculus", "experiment": "The compound was tested for change in weight for mice implanted intraperitoneally with P-388/FU Leukemia cell line at 30 mg/kg", "settings": "route intraperitoneal", "procedure,_shortened": "as §4"}, "Mus musculus [25]": {"system": "Mus musculus", "experiment": "The compound was tested for mean survival time for 15 mice implanted Intraperitoneally with P-388/0 Leukemia cell line at 30 mg/kg", "settings": "route intraperitoneal", "procedure,_shortened": "as §3"}, "Mus musculus [26]": {"system": "Mus musculus", "experiment": "The compound was tested for increase in life span for mice implanted intraperitoneally with P-388/0 Leukemia cell line at 30 mg/kg", "settings": "P388, ip, route intraperitoneal", "procedure,_shortened": "as §1"}, "Mus musculus [27]": {"system": "Mus musculus", "experiment": "The compound was tested for increase in life span for mice implanted intraperitoneally with P-388/FU Leukemia cell line at 30 mg/kg", "settings": "P388, ip, route intraperitoneal", "procedure,_shortened": "as §1"}, "Mus musculus [28]": {"system": "Mus musculus", "experiment": "The compound was tested for mean survival time for 15 mice implanted Intraperitoneally with P-388/FU Leukemia cell line at 40 mg/kg", "settings": "route intraperitoneal", "procedure,_shortened": "as §3"}, "Mus musculus [29]": {"system": "Mus musculus", "experiment": "The compound was tested for increase in life span for mice implanted intraperitoneally with P-388/FU Leukemia cell line at 40 mg/kg", "settings": "P388, ip, route intraperitoneal", "procedure,_shortened": "as §1"}, "Mus musculus [30]": {"system": "Mus musculus", "experiment": "The compound was tested for mean survival time for 15 mice implanted Intraperitoneally with P-388/0 Leukemia cell line at 20 mg/kg", "settings": "route intraperitoneal", "procedure,_shortened": "as §3"}, "Mus musculus [31]": {"system": "Mus musculus", "experiment": "The compound was tested for change in weight for mice implanted intraperitoneally with P-388/FU Leukemia cell line at 40 mg/kg", "settings": "route intraperitoneal", "procedure,_shortened": "as §4"}, "Mus musculus [32]": {"system": "Mus musculus", "experiment": "The compound was tested for change in weight for mice implanted intraperitoneally with P-388/0 Leukemia cell line at 30 mg/kg", "settings": "route intraperitoneal", "procedure,_shortened": "as §4"}, "Mus musculus [33]": {"system": "Mus musculus", "experiment": "The compound was tested for increase in life span for mice implanted intraperitoneally with P-388/0 Leukemia cell line at 20 mg/kg", "settings": "P388, ip, route intraperitoneal", "procedure,_shortened": "as §1"}},
  "data": [
    {"compound": "O=c1[nH]c(=O)n([C@H]2C[C@H](O)[C@@H](CO)O2)cc1F", "note": "[FLOXURIDINE]", "values": [
      {"measurement": "ILS at 150 mg/kg", "setting": "Mus musculus [1]", "value": 18, "unit": "%"},
      {"measurement": "ILS at 100 mg/kg", "setting": "Mus musculus [2]", "value": 18, "unit": "%"},
      {"measurement": "Weight change", "setting": "Mus musculus [3]", "value": -10, "unit": "%"},
      {"measurement": "Weight change", "setting": "Mus musculus [4]", "value": -2, "unit": "%"},
      {"measurement": "MST", "setting": "Mus musculus [5]", "value": 13, "unit": "days"},
      {"measurement": "ILS at 67 mg/kg", "setting": "Mus musculus [6]", "value": 45, "unit": "%"},
      {"measurement": "MST", "setting": "Mus musculus [7]", "value": 13, "unit": "days"},
      {"measurement": "ILS at 67 mg/kg", "setting": "Mus musculus [8]", "value": 9, "unit": "%"},
      {"measurement": "Weight change", "setting": "Mus musculus [9]", "value": -6, "unit": "%"},
      {"measurement": "ILS at 100 mg/kg", "setting": "Mus musculus [10]", "value": 73, "unit": "%"},
      {"measurement": "MST", "setting": "Mus musculus [11]", "value": 16, "unit": "days"},
      {"measurement": "MST", "setting": "Mus musculus [12]", "value": 19, "unit": "days"},
      {"measurement": "Weight change", "setting": "Mus musculus [13]", "value": -5, "unit": "%"},
      {"measurement": "MST", "setting": "Mus musculus [14]", "value": 20, "unit": "days"},
      {"measurement": "Weight change", "setting": "Mus musculus [15]", "value": -4, "unit": "%"},
      {"measurement": "Weight change", "setting": "Mus musculus [16]", "value": -10, "unit": "%"},
      {"measurement": "MST", "setting": "Mus musculus [17]", "value": 12, "unit": "days"},
      {"measurement": "ILS at 150 mg/kg", "setting": "Mus musculus [18]", "value": 82, "unit": "%"}
    ]},
    {"compound": "O=c1[nH]cc(F)c(=O)[nH]1", "note": "[FLUOROURACIL]", "values": [
      {"measurement": "MST", "setting": "Mus musculus [19]", "value": 9, "unit": "days"},
      {"measurement": "ILS at 20 mg/kg", "setting": "Mus musculus [20]", "value": -9, "unit": "%"},
      {"measurement": "Weight change", "setting": "Mus musculus [21]", "value": -6, "unit": "%"},
      {"measurement": "Weight change", "setting": "Mus musculus [22]", "value": -5, "unit": "%"},
      {"measurement": "MST", "setting": "Mus musculus [23]", "value": 10, "unit": "days"},
      {"measurement": "Weight change", "setting": "Mus musculus [24]", "value": -15, "unit": "%"},
      {"measurement": "MST", "setting": "Mus musculus [25]", "value": 17, "unit": "days"},
      {"measurement": "ILS at 30 mg/kg", "setting": "Mus musculus [26]", "value": 55, "unit": "%"},
      {"measurement": "ILS at 30 mg/kg", "setting": "Mus musculus [27]", "value": -18, "unit": "%"},
      {"measurement": "MST", "setting": "Mus musculus [28]", "value": 9, "unit": "days"},
      {"measurement": "ILS at 40 mg/kg", "setting": "Mus musculus [29]", "value": -18, "unit": "%"},
      {"measurement": "MST", "setting": "Mus musculus [30]", "value": 16, "unit": "days"},
      {"measurement": "Weight change", "setting": "Mus musculus [31]", "value": -18, "unit": "%"},
      {"measurement": "Weight change", "setting": "Mus musculus [32]", "value": -15, "unit": "%"},
      {"measurement": "ILS at 20 mg/kg", "setting": "Mus musculus [33]", "value": 45, "unit": "%"}
    ]}
  ]
}
